Data from ChEMBL document CHEMBL1134305, “Synthesis and structure-activity relationships of N-(1-benzylpiperidin-4-yl)arylacetamide analogues as potent sigma1 receptor ligands” (J Med Chem, 2001).

Target: Sigma 2 receptor
Experiment: Binding affinity for sigma 2 opioid receptor, measured on rat liver membranes using [3H]- DTG as radioligand in the presence of (+)-pentazocine
Design: species or system Membrane
How it was run: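 Rat liver P2 membranes (male Sprague-Dawley, 300-350 g; 35 µg protein) incubated with 3 nM [3H]DTG plus 100 nM (+)-pentazocine masking σ1 sites, in 50 mM Tris-HCl pH 8.0, 120 min, 25 °C. Test compounds at 0.005-1000 nM (eight concentrations). Nonspecific binding defined with 5 µM DTG. Filtration, scintillation counting. IC50 by nonlinear regression, generally in triplicate. Ki from at least three experiments.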

Row | Ki [µM] | Compound
1 | > 1 | O=C(Cc1ccccc1)NC1CCN(Cc2cccc(F)c2)CC1
2 | 0.14 | O=C(Cc1ccccc1F)NC1CCN(Cc2ccc(F)cc2)CC1
3 | 0.181 | O=C(Cc1ccccc1F)NC1CCN(Cc2cccc(I)c2)CC1
4 | 0.0503 | O=C(Cc1cccc(F)c1)NC1CCN(Cc2cccc(I)c2)CC1
5 | 0.683 | O=C(Cc1ccccc1)NC1CCN(Cc2ccccc2F)CC1
6 | 0.24 | O=C(Cc1ccccc1)NC1CCN(Cc2ccccc2)CC1
7 | 0.171 | O=C(Cc1ccccc1)NC1CCN(Cc2ccc3c(c2)OCO3)CC1
8 | 0.0303 | O=C(Cc1cccc(Cl)c1)NC1CCN(Cc2cccc(I)c2)CC1
9 | 0.631 | O=C(Cc1ccccc1)NC1CCN(Cc2ccccc2I)CC1
10 | 0.694 | O=C(Cc1ccccc1)NC1CCN(Cc2ccc(I)cc2)CC1
11 | 0.00938 | O=C(Cc1cccc(Cl)c1)NC1CCN(Cc2ccc(F)cc2)CC1
12 | 0.3 | O=C(Cc1ccccc1)NC1CCN(Cc2ccc(C(F)(F)F)cc2)CC1
13 | > 1 | O=C(Cc1c[nH]cn1)NC1CCN(Cc2ccccc2)CC1
14 | 0.0593 | O=C(Cc1cccc(Br)c1)NC1CCN(Cc2cccc(I)c2)CC1
15 | 0.233 | O=C(Cc1ccccc1F)NC1CCN(Cc2ccc(I)cc2)CC1
16 | > 1 | O=C(Cc1ccncc1)NC1CCN(Cc2ccccc2)CC1
17 | 0.0829 | O=C(Cc1ccccc1)NC1CCN(Cc2ccc(F)cc2)CC1
18 | 0.191 | O=C(Cc1ccccc1)NC1CCN(Cc2cccc(I)c2)CC1
19 | 0.393 | O=C(Cc1cccs1)NC1CCN(Cc2ccccc2)CC1
20 | 0.416 | COc1ccc2c(c1)C(CC(=O)NC1CCN(Cc3ccccc3)CC1)CC2=O (stereo not given)
21 | 0.257 | O=C(Cc1cccc(Cl)c1)NC1CCN(Cc2ccc(I)cc2)CC1
22 | > 1 | O=C(Cc1c[nH]c2ccccc12)NC1CCN(Cc2ccccc2)CC1
23 | 0.031 | O=C(Cc1cccc(F)c1)NC1CCN(Cc2ccc(F)cc2)CC1
24 | 0.232 | O=C(Cc1ccccc1)NC1CCN(Cc2ccc(F)c(F)c2)CC1
25 | 0.678 | O=C(Cc1c[nH]c2ccc(Br)cc12)NC1CCN(Cc2ccccc2)CC1
26 | > 1 | COc1ccc2[nH]cc(CC(=O)NC3CCN(Cc4ccccc4)CC3)c2c1
27 | > 1 | O=C(CSc1ncccn1)NC1CCN(Cc2ccccc2)CC1

The remaining lines, values behind:

Row | Compound | Ki [µM]
28 | O=C(Cc1cccnc1)NC1CCN(Cc2ccccc2)CC1 | > 1
29 | O=C(Cc1ccccn1)NC1CCN(Cc2ccccc2)CC1 | > 1
30 | O=C(Cc1cccc(F)c1)NC1CCN(Cc2ccc(I)cc2)CC1 | 0.168
31 | O=C(Nc1cccc2ccccc12)NC1CCN(Cc2ccccc2)CC1 | 0.025
32 | O=C(Cc1cccc2ccccc12)NC1CCN(Cc2ccccc2)CC1 | 0.0394
33 | O=C(Cc1ccccc1)NC1CCN(Cc2ccc(Cl)c(Cl)c2)CC1 | 0.423
34 | O=C(Cc1ccccc1)NC1CCN(CCc2ccccc2)CC1 | 0.107
35 | O=C(Cc1ccccc1)NC1CCN(Cc2cccc(C(F)(F)F)c2)CC1 | 0.513
36 | O=C(Cc1ccc(I)cc1)NC1CCN(Cc2ccccc2)CC1 | 0.0613
37 | O=C(Cc1cccc(Br)c1)NC1CCN(Cc2ccc(I)cc2)CC1 | 0.0903
38 | OC(CCCN1CCC(O)(c2ccc(Cl)cc2)CC1)c1ccc(F)cc1 (stereo not given) [HYDROXYHALOPERIDOL] | 0.0286
39 | O=C(Cc1ccsc1)NC1CCN(Cc2ccccc2)CC1 | 0.337
40 | O=C(Cc1cc(=O)oc2cc(O)ccc12)NC1CCN(Cc2ccccc2)CC1 | > 1
41 | O=C(Cc1ccccc1)NC1CCN(Cc2ccc3ccccc3c2)CC1 | 0.189
42 | O=C(Cc1ccccc1)NC1CCN(Cc2ccccc2C(F)(F)F)CC1 | > 1
43 | O=C(Cc1ccccc1)NC1CCN(Cc2ccc([N+](=O)[O-])cc2)CC1 | 0.319
44 | O=C(Cc1ccc2ccccc2c1)NC1CCN(Cc2ccccc2)CC1 | 0.112
45 | O=C(Cc1cccc(Br)c1)NC1CCN(Cc2ccc(F)cc2)CC1 | 0.00606
